Article PMC8112392 (Science signaling, 2021)
“Also recorded” adds a separate entry of the source. Where two headings read alike, the source gives them in different places.

What was measured:
Tlp10^LBD = assay: Glycan and small molecule array binding of purified Tlp10 LBD; parameters: species or system C. jejuni; details: for interaction of Tlp10^LBD with complex glycans: glycan array; for array: binding to Tlp10^LBD on glycan / small molecule array
C. jejuni 11168-O [1] = assay type: cell-based; details: nutrient-depleted chemotaxis assay, 2 mM ligand
Tlp10^LBD N115A = Tlp10^LBD N115A (Campylobacter jejuni, UniProt Q0PCA6, N115A); assay: biochemical; assay type: binding, C. jejuni
Tlp10^LBD wild type [2] = target: T1, Tlp10^LBD wild type (Campylobacter jejuni, UniProt Q0PCA6); assay type: binding; details: competition SPR, compounds at 10x KD
C. jejuni 11168-O [3] = assay: μ-Slide chemotactic cell migration visualisation; assay type: cell-based; details: time-lapse imaging, 10 mM ligand
Method in brief: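 Wild-type, Δtlp10 and complemented C. jejuni 11168-O cells are FITC-labelled. In a μ-Slide, the left reservoir holds bacterial suspension, and the right reservoir and transition zone hold PBS. Once cells near the transition zone, isoleucine or arginine is added to the right reservoir (final 10 mM). In the sequential test, arginine is added at 20 sec after partial migration toward isoleucine. Migration is recorded by time-lapse video at 40× magnification.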

Tlp10^LBD H193A = Tlp10^LBD H193A (Campylobacter jejuni, UniProt Q0PCA6, H193A); assay: biochemical; assay type: binding, C. jejuni
Tlp10^LBD wild type [4] = target: T1, Tlp10^LBD wild type; assay: biochemical; assay type: binding; details: for Kd: SPR, n = 3; for SPR: binding to Tlp10^LBD by SPR
Tlp10^LBD N120A = Tlp10^LBD N120A (Campylobacter jejuni, UniProt Q0PCA6, N120A); assay: biochemical; assay type: binding, C. jejuni
Tlp10^LBD Y70A = Tlp10^LBD Y70A (Campylobacter jejuni, UniProt Q0PCA6, Y70A); assay: biochemical; assay type: binding, C. jejuni
C. jejuni 11168-O [5] = assay: μ-Slide chemotaxis cell enumeration assay; assay type: cell-based; details: 10 mM chemoeffector
Method in brief: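 Wild-type, Δtlp10LBD and complemented strains are harvested from MHA plates into PBS, adjusted to OD600 1 and mixed 1:1 (vol:vol) with 1% LMT. The opposite μ-Slide reservoir holds chemoeffector (final 10 mM) in LMT (final 0.35%). Slides are incubated 3 h at 42°C, microaerobic. Cells in the chemoeffector reservoir are enumerated by viable count. Three biological repeats are run, each in triplicate.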

[6] = test system: C. jejuni 11168-O adherence to Caco-2, HCT116 and HCT116MUC1 cells; assay: Adherence of C. jejuni to cultured human cells with glycan competition; assay type: cell-based; details: 11168-O wild-type and Δtlp10^LBDc strains, 5 mM glycan
C. jejuni 11168-O [7] = assay: Biofilm assay; assay type: cell-based; details: 10 mM galactose
[8] = KD Tlp10^LBD Wild-type, Table 2, mean ± s.d.
[9] = KD, wild-type Tlp10^LBD, mean ± SD
[10] = read-out: KD Tlp10^LBD N115A, SPR, mean ± s.d., n = 3
[11] = read-out: KD Tlp10^LBD H193A, SPR, mean ± s.d., n = 3
[12] = read-out: KD Tlp10^LBD Wild-type, Table 2, mean ± s.d.
[13] = read-out: KD Tlp10^LBD N120A, SPR, mean ± s.d., n = 3
[14] = read-out: KD Tlp10^LBD Y70A, SPR, mean ± s.d., n = 3

Compound	Tlp10-mediated chemotactic response type (C. jejuni 11168-O [1])	migration of Δtlp10^LBD strain towards ligand compared to wild-type (C. jejuni 11168-O [1])	Kd (Tlp10^LBD N115A) [µM]	ligand-binding site on Tlp10^LBD (Tlp10^LBD wild type [2])	array (Tlp10^LBD)	Kd (Tlp10^LBD H193A) [µM]	Kd (Tlp10^LBD wild type [4]; [8]) [µM]	Kd (Tlp10^LBD wild type [4]; [9]) [µM]	SPR (Tlp10^LBD wild type [4])	Kd (Tlp10^LBD N120A) [µM]	Kd (Tlp10^LBD Y70A) [µM]	migration of Δtlp10^LBD cells toward ligand compared with wild-type (C. jejuni 11168-O [5])	also measured
CC(=O)N[C@@H](C=O)[C@@H](O[C@@H]1O[C@H](CO)[C@H](O)[C@H](O)[C@H]1O)[C@H](O[C@@H]1O[C@@H](C)[C@@H](O)[C@@H](O)[C@@H]1O)[C@H](O)CO [Lewis^a antigen]													interaction of Tlp10^LBD with complex glycans (Tlp10^LBD): interacted
N=C(N)NCCC[C@H](N)C(=O)O [arginine]	repellent response	increase in migration	41.9 ± 12	site A	+	29 ± 8	27.9 ± 3	27.9 ± 3	+	50.1 ± 8	19.1 ± 12		Tlp10-mediated chemotactic response type (C. jejuni 11168-O [3]): chemorepellent response
N[C@@H](CC(=O)O)C(=O)O [aspartate]	attractants		29.5 ± 8	both site A and site B with a preference for site B	+	30.9 ± 9	32.3 ± 10	32.3 ± 10	+	48 ± 7	38.9 ± 11		
C[C@H](O)[C@@H](O)[C@@H](O)[C@H](O)C=O [fucose]	attractants		22 ± 2	site B	+	28 ± 3	30 ± 4.1	30 ± 4.1	+	19.2 ± 4	34 ± 7	decreased	Tlp10-mediated chemotactic response type (C. jejuni 11168-O [5]): attractant response; effect on adherence to all cell lines tested [6]: suppressed the adherence; also recorded: less effective than that by galactose
O=C[C@H](O)[C@@H](O)[C@@H](O)[C@H](O)CO [galactose]	repellent	One-log increase in migration		site B	+				+			increased	Tlp10-mediated chemotactic response type (C. jejuni 11168-O [5]): repellent response; reduction of biofilm formation compared to untreated cells (C. jejuni 11168-O [7]; wild-type C. jejuni 11168-O): up to 46%; change in biofilm formation (C. jejuni 11168-O [7]; Δtlp10^LBD mutant): no significant change; effect on adherence to all cell lines tested [6]: suppressed the adherence
CC[C@H](C)[C@H](N)C(=O)O [isoleucine]	attractants		48.1 ± 5	site A	+	30.8 ± 7	37.9 ± 7	37.9 ± 7	+	51.2 ± 1.2	28.1 ± 6		Tlp10-mediated chemotactic response type (C. jejuni 11168-O [3]): chemoattractant response
O=C(O)CC(O)C(=O)O (stereo not shown) [malate]	attractants		176 ± 10	site B		161 ± 23	168 ± 19	168 ± 19	+	215 ± 31	184 ± 14		
OC[C@H]1OC(O)[C@@H](O)[C@@H](O)[C@@H]1O (stereo partly shown) [mannose]	attractants		52.1 ± 10	site B	+	32.1 ± 12	39.6 ± 9	39.6 ± 9	+	46.4 ± 12	43.3 ± 3	decreased	Tlp10-mediated chemotactic response type (C. jejuni 11168-O [5]): attractant response
c1ncc2nc[nH]c2n1 [purine]		not significantly affected	29 ± 8	site A	+	19 ± 2	21 ± 6	21 ± 6	+	34 ± 3	16 ± 1		
CC(=O)N[C@H]1[C@H]([C@H](O)[C@H](O)CO)OC(O)(C(=O)O)C[C@@H]1O (stereo partly shown) [sialic acid]			34.9 ± 13	site B	+	20.4 ± 9	29.3 ± 6.9	29.3 ± 6.9	+	37.1 ± 6	24.1 ± 7	No significant differences	
Cc1ncc(C[n+]2csc(CCO)c2C)c(N)n1 [thiamine]	repellent response	increase in migration	49.2 ± 10	both site A and site B with a preference for site B	+	50.6 ± 6	59.4 ± 13	59.4 ± 13	+	58.3 ± 9	62 ± 17		
O=C(O)CCC(=O)C(=O)O [α-ketoglutarate]		not significantly affected		site A					+				Kd (Tlp10^LBD N115A; [10]): 630 ± 27 µM; Kd (Tlp10^LBD H193A; [11]): 370 ± 63 µM; Kd (Tlp10^LBD wild type [4]; wild-type Tlp10^LBD, mean ± SD): 403 ± 13 µM; Kd (Tlp10^LBD wild type [4]; [12]): 403 ± 13 µM; Kd (Tlp10^LBD N120A; [13]): 580 ± 43 µM; Kd (Tlp10^LBD Y70A; [14]): 385 ± 40 µM
Fucα1–2Galβ1–3GalNAcβ1–4(Neu5Acα2–3) Galβ1–4Glc [human ganglioside GM1]													interaction of Tlp10^LBD with complex glycans (Tlp10^LBD): interacted
fumarate	attractants			site A	+				+				Kd (Tlp10^LBD N115A; [10]): 242 ± 30 µM; Kd (Tlp10^LBD H193A; [11]): 213 ± 59 µM; Kd (Tlp10^LBD wild type [4]; wild-type Tlp10^LBD, mean ± SD): 282 ± 68 µM; Kd (Tlp10^LBD wild type [4]; [12]): 282 ± 68 µM; Kd (Tlp10^LBD N120A; [13]): 317 ± 34 µM; Kd (Tlp10^LBD Y70A; [14]): 185 ± 25 µM
rhamnose		not significantly affected		site B	+				+			No significant differences	Kd (Tlp10^LBD N115A; [10]): 18.2 ± 1.9 µM; Kd (Tlp10^LBD H193A; [11]): 9.8 ± 0.95 µM; Kd (Tlp10^LBD wild type [4]; [12]): 11.1 ± 2 µM; Kd (Tlp10^LBD N120A; [13]): 17.9 ± 3.7 µM; Kd (Tlp10^LBD Y70A; [14]): 8.2 ± 3 µM
